# Where two headings read alike, the source gives them in different places. Marks after values point to notes of the source that are not given here.
# Key:
# [1] = test system: CCA; settings: bioassay-guided activity; cited from earlier work
# [2] = format: in vivo, human; settings: for AUC0-t / AUC0-∞ / CL/F / MRT / Vz/F / t1/2z / tmax / λ / Cmax: median (range)
# Outline: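 Healthy Thai adults took oral 1,000 mg AL extract capsules with 200 ml water, either once (group 1) or daily for 21 days (group 2), with 20 active recipients per group. Plasma atractylodin was measured by reversed-phase C18 HPLC (UV 340 nm, acetonitrile:water 70:30, 25 °C; LOQ 2.5 ng/ml). Cmax was read from observed data. t1/2z came from log-linear regression of at least the last three points. MRT was AUMC0-∞/AUC0-∞.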
# [3] = rats, cited from earlier work
# [4] = group 1, single 1,000 mg AL, all
# [5] = group 1, single 1,000 mg AL, female
# [6] = group 1, single 1,000 mg AL, male
# [7] = group 2, daily 1,000 mg AL, day 1, all
# [8] = group 2, daily 1,000 mg AL, day 1, female
# [9] = group 2, daily 1,000 mg AL, day 1, male
# [10] = group 2, daily 1,000 mg AL, day 21, all
# [11] = group 2, daily 1,000 mg AL, day 21, female
# [12] = group 2, daily 1,000 mg AL, day 21, male
# [13] = intravenous 2 mg/kg body weight atractylodin
# [14] = oral 30 g/kg body weight A. rhizoma
# [15] = oral 40 g/kg body weight crude A. rhizoma
# [16] = oral 40 g/kg body weight processed A. rhizoma
smiles,measurement,setting,value
C/C=C/C#CC#C/C=C/c1ccco1 [atractylodin],"IC50, anti-CCA activity",[1],20 to 25 µg/mL
same,plasma atractylodin after 6 h,"[2]; all participants, both groups",undetectable
same,"observed Cmax, range","[2]; both groups, model-independent analysis",7.1 to 152.7 ng/mL
same,AUC0-t,[2]; [4],118.27 (72.47–169.90) ng.h/ml
same,AUC0-∞,[2]; [4],123.70 (75.13–176.96) ng.h/ml
same,CL/F,[2]; [4],6.68 (4.46–13.70) l/kg/h
same,MRT,[2]; [4],2.42 (1.74–3.11) h
same,Vz/F,[2]; [4],11.45 (7.06–20.17) l/kg
same,t1/2z,[2]; [4],1.13 (0.78–1.48) h
same,tmax,[2]; [4],1 (0.75–1.5) h
same,λ,[2]; [4],0.62 (0.47–0.89) /h
same,AUC0-t,[2]; [5],122.67 (72.47–192.85) ng.h/ml
same,AUC0-∞,[2]; [5],128.13 (75.13–199.88) ng.h/ml
same,CL/F,[2]; [5],6.87 (4.48–13.70) l/kg/h
same,Cmax,[2]; [5],58.65 (42.50–96.80) ng/ml
same,MRT,[2]; [5],2.21 (1.70–3.74) h
same,Vz/F,[2]; [5],12.11 (6.62–20.17) l/kg
same,t1/2z,[2]; [5],1.18 (0.72–2.19) h
same,tmax,[2]; [5],1.0 (0.75–1.0) h
same,λ,[2]; [5],0.71 (0.37–0.92) /h
same,AUC0-t,[2]; [6],142.14 (83.48–199.75) ng.h/ml
same,AUC0-∞,[2]; [6],146.88 (86.09–226.53) ng.h/ml
same,CL/F,[2]; [6],6.29 (2.80–8.92) l/kg/h
same,Cmax,[2]; [6],59.20 (41.80.50–99.30) ng/ml
same,MRT,[2]; [6],2.42 (1.71–2.94) h
same,Vz/F,[2]; [6],11.49 (8.35–56.42) ^a l/kg
same,t1/2z,[2]; [6],1.23 (0.13–2.77) h
same,tmax,[2]; [6],1.0 (0.75–2.0) h
same,λ,[2]; [6],0.85 (0.29–1.10) /h
same,participants with atractylodin detected at 0.25 h,"[2]; group 1, single 1,000 mg AL, 10 participants",50%
same,AUC0-t,[2]; [7],93.06 (12.13–276.28) ng.h/ml
same,AUC0-∞,[2]; [7],112.2 (20.11–306.76) ng.h/ml
same,CL/F,[2]; [7],7.33 (2.87–33.43) l/kg/h
same,Cmax,[2]; [7],47.10 (7.10–129.90) ng/ml
same,MRT,[2]; [7],2.60 (1.58–5.17) h
same,Vz/F,[2]; [7],12.75 (4.44–61.56) l/kg
same,t1/2z,[2]; [7],1.16 (0.63–3.75) h
same,tmax,[2]; [7],1.0 (0.5–2.0) h
same,λ,[2]; [7],0.60 (0.19–1.11) /h
same,AUC0-t,[2]; [8],99.67 (42.88–276.28) ng.h/ml
same,AUC0-∞,[2]; [8],139.56 (70.21–248.22) ng.h/ml
same,CL/F,[2]; [8],6.43 (2.87–15.00) l/kg/h
same,Cmax,[2]; [8],54.35 (16.10–129.90) ng/ml
same,MRT,[2]; [8],2.66 (1.70–3.99) h
same,Vz/F,[2]; [8],11.97 (4.44–37.88) l/kg
same,t1/2z,[2]; [8],1.36 (0.85–1.75) h
same,λ,[2]; [8],0.52 (0.40–0.82) /h
same,AUC0-t,[2]; [9],82.88 (12.13–181.08) ng.h/ml
same,AUC0-∞,[2]; [9],92.40 (20.11–210.23) ng.h/ml
same,CL/F,[2]; [9],8.38 (3.77–33.43) l/kg/h
same,Cmax,[2]; [9],41.90 (7.10–67.20) ng/ml
same,MRT,[2]; [9],2.47 (1.58–5.17) h
same,Vz/F,[2]; [9],13.96 (6.73–61.56) l/kg
same,t1/2z,[2]; [9],1.09 (0.63–3.75) h
same,tmax,[2]; [9],1.0 (1.0–2.0) h
same,λ,[2]; [9],0.64 (0.19–1.11) /h
same,participants with atractylodin detected at 0.5 h,"[2]; group 2, daily 1,000 mg AL, day 1, 17 participants",85%
same,AUC0-t,[2]; [10],106.67 (40.42–259.81) ng.h/ml
same,AUC0-∞,[2]; [10],117.75 (48.73-269-21) ng.h/ml
same,CL/F,[2]; [10],6.80 (2.95–14.82) l/kg/h
same,Cmax,[2]; [10],46.95 (20.10–152.70) ng/ml
same,MRT,[2]; [10],2.64 (1.58–4.54) h
same,Vz/F,[2]; [10],12.85 (3.58–31.55) l/kg
same,t1/2z,[2]; [10],1.14 (0.80–2.17) h
same,tmax,[2]; [10],1.0 (0.5–2.0) h
same,λ,[2]; [10],0.61 (0.32–0.87) /h
same,AUC0-t,[2]; [11],118.05 (42.97–212.09) ng.h/ml
same,AUC0-∞,[2]; [11],145.54 (67.49–232.33) ng.h/ml
same,CL/F,[2]; [11],5.93 (3.79–11.38) l/kg/h
same,Cmax,[2]; [11],52.55 (20.10–152.70) ng/ml
same,MRT,[2]; [11],2.61 (1.58–4.54) h
same,Vz/F,[2]; [11],12.12 (5.11–31.55) l/kg
same,t1/2z,[2]; [11],1.28 (0.80–2.17) h
same,tmax,[2]; [11],1.0 (0.5–2.0) h
same,λ,[2]; [11],0.54 (0.32–0.87) /h
same,AUC0-t,[2]; [12],75.38 (40.42–259.81) ng.h/ml
same,AUC0-∞,[2]; [12],91.67 (48.73-269-21) ng.h/ml
same,CL/F,[2]; [12],7.90 (2.95–14.82) l/kg/h
same,Cmax,[2]; [12],44.0 (22.0–107.0) ng/ml
same,MRT,[2]; [12],2.64 (1.95–3.08) h
same,Vz/F,[2]; [12],13.79 (3.58–22.13) l/kg
same,t1/2z,[2]; [12],1.08 (0.84–1.65) h
same,tmax,[2]; [12],1.0 (1.0–2.0) h
same,λ,[2]; [12],0.64 (0.42–0.82) /h
same,participants with atractylodin detected at 0.5 h,"[2]; group 2, daily 1,000 mg AL, day 21, 19 participants",95%
same,plasma atractylodin level at 4 h,"[2]; group 2, daily 1,000 mg AL, range",2.5 to 18.2 ng/mL
same,accumulation after multiple oral dosing,"[2]; human plasma, multiple oral dosing for 21 days",no accumulation
same,time by which atractylodin was cleared in plasma,[2]; most participants,≤ 4 h
same,central volume of distribution (Vc),[3]; [13],31.7 L/kg
same,t1/2,[3]; [13],3.3 h
same,total clearance (CL),[3]; [13],110 mL/min/kg
same,mean maximum plasma concentration (Cmax),[3]; [14],"1,930 ng/ml"
same,terminal elimination half-life (t1/2),[3]; [14],8 h
same,time to Cmax (tmax),[3]; [14],2.25 h
same,CL/F,[3]; [15],111 mL/min/kg
same,mean Cmax,[3]; [15],625 ng/mL
same,mean residence time (MRT),[3]; [15],4.8 h
same,t1/2z,[3]; [15],2.38 h
same,time of Cmax,[3]; [15],2.2 h
same,CL/F,[3]; [16],42.7 mL/min/kg
same,MRT,[3]; [16],7.06 h
same,mean Cmax,[3]; [16],"2,299 ng/ml"
same,t1/2z,[3]; [16],5.13 h
same,tmax,[3]; [16],0.33 h

# Source: article PMC8240349 (Journal of Traditional and Complementary Medicine, 2021)
